Data on 16 compounds can be found in ChEMBL document CHEMBL4390650, “Design, synthesis and biological evaluation of 2-(phenoxymethyl)-5-phenyl-1,3,4-oxadiazole derivatives as anti-breast cancer agents” (Eur J Med Chem, 2019).

Activity calls are given as the source filed them. The calls are words filed in the database; no cut-off is given here. Where only a bound is given, the exact number is not on record here.

Experiment [1] deals with MDA-MB-453. Kind of experiment: Cytotoxicity against human MDA-MB-453 cells assessed as reduction in cell viability incubated for 48 hrs by MTT assay. The class given is functional, cell-based. Particulars: for IC50: MDA-MB-453, 48 h. A digest of the protocol: (§1)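 Cells came from NCCS Pune and were grown in DMEM with 10% FBS at 37°C, 5% CO2, then trypsinized at 70-80% confluence. About 5,000 cells/well were seeded and allowed 24 h to recover. Compounds in DMSO, up to 100 μM, were added for 48 h against DMSO-only controls. The medium was then changed and MTT (5 mg/ml stock) added for 4 h. Formazan was dissolved in DMSO and read at 560 nm. Values are mean ± SD of three independent experiments in triplicate.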
In general terms: Tetrazolium assays rely on reduction of a dye to a coloured formazan, in cell work by metabolically active cells.

Another experiment relates to MCF-10A. Kind of experiment: Cytotoxicity against human MCF10A cells assessed as reduction in cell viability incubated for 48 hrs by MTT assay. The class given is cell-based. In short, it runs like this: as §1
A further experiment relates to MCF7. Kind of experiment: Cytotoxicity against human MCF7 cells assessed as reduction in cell viability incubated for 48 hrs by MTT assay. The class given is functional, cell-based. Particulars: for IC50: MCF7, 48 h. In short, it runs like this: as §1
The subject of experiment [2] is MDA-MB-453. Kind of experiment: Induction of apoptosis in human MDA-MB-453 cells assessed as increase in p53 protein expression incubated for 48 hrs by Western blot analysis. The class given is functional, cell-based. In short, it runs like this: (§2)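 Western blot of treated MDA-MB-453 cells, with GAPDH as loading control.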
The test system of experiment [3] is MDA-MB-453. Kind of experiment: Induction of necrosis in human MDA-MB-453 cells at 10 uM incubated for 48 hrs by acridine orange and ethidium bromide staining based inverted fluorescent microscopy. The class given is functional, cell-based. A digest of the protocol: (§3)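 MDA-MB-453 cells were seeded at 5×10⁵/well and incubated overnight at 37°C, 5% CO2, then treated for 48 h. They were stained 5 min with a 1:1 acridine orange/ethidium bromide mix (each dye 100 μg/ml) and imaged immediately under an inverted fluorescence microscope. Scoring: live cells green, late apoptotic orange, necrotic red.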

The subject of experiment [4] is MDA-MB-453. Kind of experiment: Induction of morphological changes in human MDA-MB-453 cell assessed as induction of chromatin condensation at 10 uM incubated for 48 hrs by acridine orange and ethidium bromide staining based inverted fluorescent microscopy. The class given is functional. In short, it runs like this:
as §3

The target of experiment [5] is DNA (cytosine-5)-methyltransferase 1 (Homo sapiens) (UniProt P26358). Kind of experiment: Inhibition of DNMT1 (unknown origin) at 100 uM using cytosine-rich DNA substrate by ELISA relative to untreated control. In short, it runs like this:
(§4)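 DNMT activity was measured with a commercial DNA methyltransferase activity/inhibition screening kit, following the manufacturer's instructions.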
(In general: In an ELISA, binding on a coated surface is turned into a signal by an enzyme label.)

Experiment [6] relates to MDA-MB-453. Kind of experiment: Induction of morphological changes in human MDA-MB-453 cell assessed as induction of protrusion elongation at 10 uM incubated for 48 hrs by acridine orange and ethidium bromide staining based inverted fluorescent microscopy. The class given is functional. A digest of the protocol: as §3
The subject of experiment [7] is MDA-MB-453. Kind of experiment: Induction of morphological changes in human MDA-MB-453 cell assessed as induction of cell membrane blebbing at 10 uM incubated for 48 hrs by acridine orange and ethidium bromide staining based inverted fluorescent microscopy. The class given is functional. In short, it runs like this: as §3
Experiment [8] deals with MDA-MB-453. Kind of experiment: Induction of apoptosis in human MDA-MB-453 cells at 10 uM incubated for 48 hrs by acridine orange and ethidium bromide staining based inverted fluorescent microscopy. The class given is functional, cell-based. In short, it runs like this:
as §3

Experiment [9] relates to MDA-MB-453. Kind of experiment: Induction of apoptosis in human MDA-MB-453 cells assessed as increase in SMAD7 protein expression at 10 uM incubated for 48 hrs by Western blot analysis. Type of experiment: functional, cell-based. In short, it runs like this:
as §2
In general terms: In western blotting, separated proteins are transferred to a membrane and probed.

For experiment [10], the target named is DNA (cytosine-5)-methyltransferase 3B (Homo sapiens) (UniProt Q9UBC3). Kind of experiment: Inhibition of DNMT3B (unknown origin) at 100 uM using cytosine-rich DNA substrate by ELISA relative to untreated control. A digest of the protocol: as §4

In general, IC50 refers to the concentration needed to halve the response being measured. Usually inhibition stands for the drop in the measured response relative to a control, in per cent. Read a low inhibition as a response near the control.

Chain of DNA (cytosine-5)-methyltransferase 1 (Homo sapiens) (P26358 whole entry): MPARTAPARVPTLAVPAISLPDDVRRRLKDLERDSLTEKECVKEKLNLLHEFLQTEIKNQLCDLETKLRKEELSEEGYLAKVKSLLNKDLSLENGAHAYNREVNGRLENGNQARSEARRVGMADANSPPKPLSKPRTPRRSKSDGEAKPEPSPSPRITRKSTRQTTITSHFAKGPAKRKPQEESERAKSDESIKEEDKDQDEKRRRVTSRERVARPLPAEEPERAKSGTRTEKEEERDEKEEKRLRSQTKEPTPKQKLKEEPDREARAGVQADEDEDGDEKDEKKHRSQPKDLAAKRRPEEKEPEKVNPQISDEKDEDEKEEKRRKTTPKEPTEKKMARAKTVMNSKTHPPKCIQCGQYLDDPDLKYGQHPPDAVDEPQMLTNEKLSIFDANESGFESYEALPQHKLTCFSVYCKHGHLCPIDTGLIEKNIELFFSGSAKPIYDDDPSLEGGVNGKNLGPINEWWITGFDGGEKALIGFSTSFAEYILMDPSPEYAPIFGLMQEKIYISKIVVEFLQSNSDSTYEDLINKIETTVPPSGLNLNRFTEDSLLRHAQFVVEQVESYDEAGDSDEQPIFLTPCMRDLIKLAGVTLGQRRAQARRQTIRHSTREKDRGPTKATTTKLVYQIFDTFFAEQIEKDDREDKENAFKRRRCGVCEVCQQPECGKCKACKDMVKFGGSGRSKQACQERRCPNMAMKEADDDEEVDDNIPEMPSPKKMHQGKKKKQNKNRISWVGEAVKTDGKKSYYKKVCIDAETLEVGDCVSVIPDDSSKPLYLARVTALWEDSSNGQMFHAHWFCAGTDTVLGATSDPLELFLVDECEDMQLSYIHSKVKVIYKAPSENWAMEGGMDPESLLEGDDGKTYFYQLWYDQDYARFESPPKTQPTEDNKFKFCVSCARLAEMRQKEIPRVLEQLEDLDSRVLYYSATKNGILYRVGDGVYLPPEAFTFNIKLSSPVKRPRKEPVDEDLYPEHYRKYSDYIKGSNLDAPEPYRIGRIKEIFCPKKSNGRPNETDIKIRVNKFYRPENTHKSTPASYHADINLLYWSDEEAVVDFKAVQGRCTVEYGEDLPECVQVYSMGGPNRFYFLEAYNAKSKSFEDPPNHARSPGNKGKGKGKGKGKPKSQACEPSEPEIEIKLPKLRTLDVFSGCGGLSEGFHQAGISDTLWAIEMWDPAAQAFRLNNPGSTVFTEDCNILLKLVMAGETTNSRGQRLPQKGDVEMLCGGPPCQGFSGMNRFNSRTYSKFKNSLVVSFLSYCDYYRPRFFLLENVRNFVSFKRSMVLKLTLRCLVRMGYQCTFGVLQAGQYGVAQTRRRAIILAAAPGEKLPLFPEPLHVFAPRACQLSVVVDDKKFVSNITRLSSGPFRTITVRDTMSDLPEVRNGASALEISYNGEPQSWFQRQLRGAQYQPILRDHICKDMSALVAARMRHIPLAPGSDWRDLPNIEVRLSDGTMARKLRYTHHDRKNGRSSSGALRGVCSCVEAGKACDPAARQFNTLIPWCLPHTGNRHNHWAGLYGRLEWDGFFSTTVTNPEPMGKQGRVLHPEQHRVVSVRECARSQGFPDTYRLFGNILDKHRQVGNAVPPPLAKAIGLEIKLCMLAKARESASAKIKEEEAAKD

For the compound `COc1ccc(-c2nnc(COc3ccc(C#N)c(F)c3)o2)cc1`, the IC50 with MDA-MB-453 [1] is 45.5 µM; with MCF-10A, > 100 µM; in the experiment with MCF7, 42.1 µM.
The corresponding values for `COc1ccc(-c2nnc(COc3ccc(C#N)cc3OC)o2)cc1` are 13 µM, > 100 µM and 11.1 µM.
For `N#Cc1ccc(OCc2nnc(-c3ccc(F)cc3)o2)cc1F` the same measures were 25.1 µM, 84.2 µM and 20.4 µM.
The corresponding values for `c1ccc(-c2nnc(COc3ccc(-c4nnco4)cc3)o2)cc1` are > 50 µM, > 100 µM and > 50 µM.
Turning to `Cc1ccc(NC(=O)c2ccc(CN3CCN(C)CC3)cc2)cc1Nc1nccc(-c2cccnc2)n1` [IMATINIB], the values for the IC50 in the experiment with MDA-MB-453 [1] and with MCF-10A were 12.8 µM and > 100 µM, respectively.
For the compound `COc1cc(C#N)ccc1OCc1nnc(-c2ccc(C)cc2)o1`, the IC50 was 38.4 µM in the experiment with MDA-MB-453 [1], > 100 µM with MCF-10A and 27.1 µM with MCF7.
For `COc1cc(C#N)ccc1OCc1nnc(-c2ccccc2)o1` the same measures were 40.1 µM, > 100 µM and 32.2 µM.
For `Clc1ccc(-c2nnc(COc3ccc(-c4nnco4)cc3)o2)cc1` the same measures were > 50 µM, > 100 µM and 45.2 µM.
In the case of `COc1ccc(-c2nnc(COc3ccc(-c4nnco4)cc3)o2)cc1`, the IC50 in the experiment on MDA-MB-453 [1] was 36.2 µM; in the experiment on MCF-10A it was > 100 µM; in the experiment with MCF7 it was 31.2 µM.
For `Fc1ccc(-c2nnc(COc3ccc(-c4nnco4)cc3)o2)cc1` the same measures were 38.2 µM, > 100 µM and 35.6 µM.
The corresponding values for `N#Cc1ccc(OCc2nnc(-c3ccc(Cl)cc3)o2)cc1F` are > 50 µM, > 100 µM and 48.3 µM.
With `N#Cc1ccc(OCc2nnc(-c3ccccc3)o2)cc1F`, the IC50 with MDA-MB-453 [1] was > 50 µM; with MCF-10A it was > 100 µM; in the experiment on MCF7, > 50 µM.
As to `Cc1ccc(-c2nnc(COc3ccc(C#N)c(F)c3)o2)cc1`, the IC50 with MDA-MB-453 [1] is > 50 µM; in the experiment on MCF-10A it was > 100 µM; in the experiment with MCF7, > 50 µM.
On to `Cc1ccc(-c2nnc(COc3ccc(-c4nnco4)cc3)o2)cc1`, for which the IC50 in the experiment with MDA-MB-453 [1] was > 50 µM; with MCF-10A it was > 100 µM; in the experiment on MCF7, > 50 µM.
Turning to `COc1cc(C#N)ccc1OCc1nnc(-c2ccc(F)cc2)o1`, the Activity entry with MDA-MB-453 [2], in the experiment with MDA-MB-453 [1] and in the experiment with MCF7 was “Dose-dependent effect” each time. For the same compound, the result with MDA-MB-453 [3], in the experiment on MDA-MB-453 [4], with MDA-MB-453 [6], in the experiment with MDA-MB-453 [7], with MDA-MB-453 [8] and with MDA-MB-453 [9] was Active. The figures for the inhibition in [5] and in experiment [10] were 10% and 33%, respectively. Also, the IC50 with MDA-MB-453 [1] was 10.5 µM; with MCF-10A it was > 100 µM; with MCF7 it was 10.2 µM.
On to `COc1cc(C#N)ccc1OCc1nnc(-c2ccc(Cl)cc2)o1`, for which the IC50 in the experiment on MDA-MB-453 [1] was 33.9 µM; in the experiment with MCF-10A, 89.5 µM; in the experiment with MCF7, 21.5 µM.
